Pemphigus Ab inh = human desmoglein-3 autoantibody binding inhibition. AID 588358. binding (percent of control), % at 10 µM. 310,000 compounds, 0.48% hits. DSG3-coupled beads, scFv-anti-DSG3-GFP binding, flow cytometry; stronger effect = lower value. P32926;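 active = binding more than 3 SD below its plate's average and above zero; inconclusive = below that plate limit but binding exactly zero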;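 note: hits lower antibody fragment binding to DSG3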
Target sequence (P32926 whole entry, looked up, the tested form may be a part): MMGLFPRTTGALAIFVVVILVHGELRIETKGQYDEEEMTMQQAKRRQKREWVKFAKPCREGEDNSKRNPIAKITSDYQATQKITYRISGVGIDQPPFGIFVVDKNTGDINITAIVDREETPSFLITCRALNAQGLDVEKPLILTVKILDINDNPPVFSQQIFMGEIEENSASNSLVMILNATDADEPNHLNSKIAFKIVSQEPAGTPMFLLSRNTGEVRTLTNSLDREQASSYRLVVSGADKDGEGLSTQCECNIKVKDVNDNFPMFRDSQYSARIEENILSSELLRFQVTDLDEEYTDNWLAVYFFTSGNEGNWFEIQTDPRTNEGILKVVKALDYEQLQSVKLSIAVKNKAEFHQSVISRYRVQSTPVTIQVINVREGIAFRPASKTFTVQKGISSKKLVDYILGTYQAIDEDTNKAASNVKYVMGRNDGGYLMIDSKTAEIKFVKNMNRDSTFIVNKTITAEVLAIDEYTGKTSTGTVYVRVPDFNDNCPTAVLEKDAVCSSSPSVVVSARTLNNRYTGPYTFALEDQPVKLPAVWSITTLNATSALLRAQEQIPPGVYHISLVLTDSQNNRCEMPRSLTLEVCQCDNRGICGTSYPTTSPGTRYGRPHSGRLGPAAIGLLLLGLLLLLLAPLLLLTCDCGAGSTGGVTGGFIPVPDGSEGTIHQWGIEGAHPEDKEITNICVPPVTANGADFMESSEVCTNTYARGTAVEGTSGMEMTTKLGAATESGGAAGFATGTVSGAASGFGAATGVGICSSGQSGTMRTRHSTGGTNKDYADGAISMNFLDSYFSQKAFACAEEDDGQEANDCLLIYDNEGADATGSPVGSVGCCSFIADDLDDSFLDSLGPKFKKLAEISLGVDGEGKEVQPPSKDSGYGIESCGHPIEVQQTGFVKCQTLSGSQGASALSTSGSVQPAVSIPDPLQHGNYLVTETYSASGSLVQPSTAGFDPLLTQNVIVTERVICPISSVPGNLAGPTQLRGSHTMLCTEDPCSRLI
Vif imaging = HIV Vif inhibition | HEK293T cells, Vif self-association by quenched fluorescence, imaging, 24 h | inhibition, % at 7.49 µM | 340,000 compounds, 0.35% hits; in the data active = inhibition above about 50%, passing the limit was not always enough; inconclusive = no clear call, values can overlap the other calls; inactive = below about 31%
T cell HTS = T cell immune modulation candidate; AID 2052; 2C CD8+ T cell-vesicle binding, flow cytometry; stronger effect = lower value; response (vesicle binding), % at 7 µM; 330,000 compounds, 0.068% hits;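 active = response, share of CD8 T cells binding vesicles, and their 90th percentile fluorescence all below set limits, cut at about 80% in these data, passing the limit was not always enough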;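 note: values below 100% mean blocked vesicle binding to the CD8+ T cells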
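Assay system: 2C TCR transgenic mouse naive CD8+ T cells, MACS-purified | Read-out: CD8+ gate FL2 mean fluorescence as % of same-row positive control | Signal: High-throughput flow cytometry with anti-B7-1 and anti-CD8 staining | Timing: Binding step 1.5 h, 37 °C, antibody labelling 20 min, ice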
Myeloid diff 2 = compounds promoting myeloid differentiation. AID 624256. 360,000 compounds, 1% hits. ER-HoxA9 myeloid progenitors, lysozyme-GFP differentiation, flow cytometry. calls only at 10 µM;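 active = normalized GFP-positive differentiation at or above the plate's own cutoff, the solvent-only control mean plus 3 SD; inconclusive = no clear call, values can overlap the other calls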;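 note: cells exposed to compound for four days before flow analysis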
Starred values were filed as active, the others as inactive; i = inactive; ? = inconclusive; nt = no result given; + = active, no number. An excerpt weighted towards active compounds, which were near 1.7% of everything screened.

SMILES	Pemphigus Ab inh	Vif imaging	T cell HTS	Myeloid diff 2
COCCN(CC(=O)Nc1cccc(C)c1C)C(=O)c1oc2ccccc2c1C	nt	26.3	170.8	i
CCOC(=O)c1c(C)[nH]c(C)c1S(=O)(=O)NCCc1sccc1C	88.0	-7.1	286.2	+
COc1ccccc1-n1c(SCC(=O)Nc2cccc(C)c2)nc2c(c1=O)SCC2	97.2	-12.4	460.9	+
O=C(/C=C/c1cccc([N+](=O)[O-])c1)c1ccco1	94.4	-4.1	314.3	i
COc1ccc(/C=N/OC/C(O)=C(\C#N)c2nc3ccccc3[nH]2)cc1	97.2	-5.8	535.5	i
CCOc1ccc(/C=N/NC(=O)c2nnn(-c3nonc3N)c2COc2ccc(F)cc2)cc1	nt	9.4	540.7	i
COc1ccc(OC)c(S(=O)(=O)N2CCCC(C(=O)NCc3cccnc3)C2)c1 (stereo unspecified)	?	59.6*	276.7	i
CC1CCCCC1NC(=O)c1cc2c(=O)n3ccccc3nc2n1C (stereo unspecified)	105.0	15.8	79.4	i
CCN(Cc1cccs1)C(=O)CN1C(=O)NC(c2ccccc2)(c2ccccc2)C1=O	100.5	13.1	295.7	i
Cc1cccc(C(=O)N2CCC(=O)N([C@H](COCc3cccc(C(F)(F)F)c3)Cc3ccccc3)CC2)c1	nt	nt	nt	i
CN1CCN(C(=O)CSc2nc(-c3cccs3)ccc2C#N)CC1	nt	6.2	501.4	+
CC1=C(C(=O)N(C(C)C)C(C)C)CC(CC(=O)NC(c2ccccc2)c2ccccc2)C(=O)N1Cc1ccc(C(C)(C)C)cc1 (stereo unspecified)	nt	4.7	nt	+
O=c1c2cc(F)ccc2sn1-c1ccccc1	43.2*	15.7	204.9	i
CC(=O)N1CCN(c2ccc(NC(=O)C(c3ccccc3)c3ccccc3)cc2)CC1	38.0*	9.9	293.5	i
CN(c1ccccc1)S(=O)(=O)c1cccc(NC(=O)C2=NNC(=O)CC2)c1	5.4*	-9.9	352.4	i
COc1c2ccoc2nc2c(OC)c(OC[C@@H](O)C(C)(C)O)ccc12	95.8	56.8*	157.8	i
CCc1cc(/C(Cc2cscn2)=N\O)c(O)cc1O	96.5	-10.3	i	i
CCOC(=O)Cn1c(-c2nonc2NC(=O)c2ccccc2F)nc2ccccc21	nt	1.5	834.5	+
CCCOc1ccc(-c2c(C(=O)N/N=C/c3ccc(OC)cc3)nnn2-c2nonc2N)cc1	nt	-3.5	387.4	i
COc1ccc(-n2ncc3c2CC(C)(C)CC3NC(=O)CCN2CCCCC2=O)cc1 (stereo unspecified)	93.2	4.3	430.5	+
CC(C)COC(=O)N(C)C[C@@H]1OCc2cnnn2CCCC(=O)N([C@H](C)CO)C[C@@H]1C	106.7	-2.3	nt	i
N#C/C(=C(/O)CN1CCN(c2ccccc2F)CC1)c1nc(-c2ccc(Cl)cc2)cs1	60.4*	-6.9	311.7	i
COCCCN1C(=O)C(CC(=O)NC2CCCCC2)CC(C(=O)N(C)C)=C1C (stereo unspecified)	106.8	-3.6	nt	i
c1ccc2c(c1)CCN2CCN1CCc2ccccc21	nt	nt	515.5	i
Oc1ccc(/C=N/Nc2ccnc3cc(Cl)ccc23)cc1O	105.2	-0.2	153.7	i
SMILES	Pemphigus Ab inh	Vif imaging	T cell HTS	Myeloid diff 2
CCSc1ccc([C@@H]2[C@@H]3C(=O)N(C)C(=O)[C@@H]3[C@]3(C(=O)OC)CCCCN23)cc1OC	105.3	-1.8	0.0*	i
CCCCOC(=O)CSc1nc(N)c(C#N)c(-c2ccc(OCC)cc2)c1C#N	80.1*	7.8	317.7	i
CCOC(=O)N1CCC2(O)CCCCC2C1c1ccc(F)cc1 (stereo unspecified)	85.6*	nt	233.1	i
Cc1n[nH]c(=O)nc1Nc1ccc(O)cc1	104.4	65.9*	357.1	i
CCCC1=[N+](CC(=O)c2ccc(C)cc2)CCn2cccc21	101.5	0.4	198.9	+
CCn1c(-c2csc(-c3ccccc3)n2)n[nH]c1=S	-34.0*	-3.2	170.7	i
CN(C)c1ccccc1-c1cc(NC=O)c2ncc(-c3cccc(C(F)(F)F)c3)n2c1	nt	nt	nt	+
CCCCC[C@H](C)N1C[C@H](COCc2ccccc2)Oc2cc(N3CCC[C@@H]3COC)ccc2S1(=O)=O	nt	nt	nt	i
COC(=O)[C@]1(C)N[C@H](CN(C)S(=O)(=O)c2ccc(OC(F)(F)F)cc2)[C@@H]2C(=O)N(C)C(=O)[C@@H]21	98.9	0.2	0.0*	i
Cc1cccc(N2CCN(C(C(=O)NCc3ccccc3)c3ccc(F)cc3)CC2)c1C (stereo unspecified)	nt	nt	nt	i
c1ccc2c(c1)ccc1ncccc12	87.0	0.8	317.6	i
Cc1cc(C)c(C#N)c(SCCS(=O)(=O)c2ccc(Cl)cc2)n1	88.3	-9.8	181.3	i
CC(=O)c1ccc(OCC(O)CN(C)CCOc2ccc(Br)cc2)cc1 (stereo unspecified)	?	-3.9	418.6	+
COc1ccc(CNC(=S)Nc2cccc(Cl)c2)cc1	105.4	53.4*	515.4	i
CC(C)NC(=O)Nc1ccc2c(c1)C(=O)N([C@H](C)CO)C[C@H](C)[C@@H](CN(C)Cc1ccc3c(c1)OCO3)OCCCC[C@@H](C)O2	101.2	-3.9	nt	i
Cc1ccc(NC(=O)c2c3c(nc4ccccc24)CCC3)cc1S(=O)(=O)N(C)C	45.4*	-4.9	202.0	i
CCCn1c(=N)c(C(=O)NCc2ccc3c(c2)OCO3)cc2c(=O)n3cccc(C)c3nc21	98.1	92.5*	674.2	i
COc1cccc(N(CC(=O)NC2CCCC2)C(=O)CCC(=O)Nc2cc(C)on2)c1	90.3	-4.0	299.9	+
COc1ccc(/C=C2\CCn3c2nc2ccccc2c3=O)cc1OC	110.3	-0.8	567.1	i
Cc1cc(NC(=O)CSc2nnc(C)c(=O)[nH]2)no1	95.8	68.9*	764.2	i
COC(=O)c1ccc(CNC(=O)CN2C(=O)NC(Cc3ccccc3)(c3ccccc3)C2=O)cc1 (stereo unspecified)	98.4	nt	nt	i
CCOC(=O)c1oc2ccccc2c1CN1CC(C)OC(C)C1 (stereo unspecified)	102.8	-1.4	298.2	i
C[C@H](NC(=O)c1cccc([N+](=O)[O-])c1)C(=O)OCC(=O)c1ccccc1Br	104.8	3.9	182.2	i
CCOC(=O)[C@]12CCCC=C1N(Cc1ccc3c(c1)OCO3)C(=O)[C@H](CC(=O)N1CCN(C(=O)C3CC3)CC1)C2	nt	nt	nt	i
COc1ccc2c(Cl)c(C(=O)N/N=C3\CCCC(=O)C3)sc2c1	nt	-3.9	775.4	+
SMILES	Pemphigus Ab inh	Vif imaging	T cell HTS	Myeloid diff 2
CCOc1ccc(S(=O)(=O)NCc2cccnc2)cc1NC(=O)c1ccccc1	97.7	24.1	nt	i
CC(=O)N1c2c(cc(Br)cc2S(=O)(=O)N2CCCCC2)CC1C (stereo unspecified)	nt	-4.2	288.0	i
C[C@H](CO)N1C[C@H](C)[C@@H](CN(C)CC2CC2)OCc2cnnn2CCCC1=O	102.0	-3.4	nt	+
CCOC(=O)c1cc(-c2ccccc2)sc1NC(=O)COC(=O)c1cccc(S(N)(=O)=O)c1	83.6	55.2*	179.7	i
O=C(Nc1cc(Cl)ccc1O)c1cc(-c2ccco2)on1	98.8	-1.6	475.2	?
O=C(O)c1cc(-c2cccnc2)nc2ccc(Br)cc12	105.5	1.5	101.0	+

Assay outcomes (PubChem)
